The source made the active and inactive calls. No cut-off for these calls is given here.
Key:
Cannabinoid receptor 2 = Cannabinoid receptor 2 (Homo sapiens, UniProt P34972); experiment: Displacement of [3H]CP55940 from recombinant human CB2 receptor expressed in human HEK293 cell membrane after 90 mins; format: cell membranes
Summary of the method: (§1)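 Membranes of HEK-293 cells transfected with human recombinant CB1R (Bmax 2.5 pmol/mg protein) or CB2R (Bmax 4.7 pmol/mg protein). Test compound at increasing concentrations displaced [3H]CP55,940 over 90 min at 30 °C. Ki obtained from IC50 by Cheng–Prusoff. Means of at least three experiments run in duplicate.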

DU-145 [1] = experiment: Antiproliferative activity against human DU145 cells at 1 uM after 4 days by XTT assay; format: functional; settings: DU-145, 96 h
Summary of the method: (§2)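 Cells kept at 37 °C, 5% CO2; seeded at 3 × 10³ cells per well, treated 3 h later with vehicle or ligand (1 µM in the four-day panel), medium and ligand renewed every two days for four days. Proliferation read by XTT staining; vehicle-treated O.D. taken as 100%. Two-tailed t-test versus vehicle.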

MCF7 = experiment: Antiproliferative activity against human MCF7 cells at 1 uM after 4 days by XTT assay; format: functional; settings: MCF7, 96 h; summary of the method: as §2
[2] = Antiproliferative activity against human WS1 cells at 1 uM after 4 days by XTT assay; format: cell-based; settings: for Activity: ws1, 96 h, 1 µM; summary of the method: as §2
Cannabinoid receptor 1 = Cannabinoid receptor 1 (Homo sapiens, UniProt P21554); experiment: Displacement of [3H]CP55940 from recombinant human CB1 receptor expressed in human HEK293 cell membrane after 90 mins; format: cell membranes; summary of the method: as §1
DU-145 [3] = experiment: Down-regulation of CB2 receptor protein level in human DU145 cells at 0.3 uM after 24 hrs by immunoblot analysis in presence of CB2 receptor antagonist SR144528; format: functional, cell-based
Summary of the method: (§3)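 DU-145 cells incubated 24 h with ligand at 0.3 µM, with or without SR144528 at 3 µM. Cells washed in PBS, lysed at pH 7.5 in HEPES/NaCl/EDTA/NaF/vanadate/Triton buffer, and centrifuged at 12,000 g, 4 °C. 40 µg protein run on 12% SDS-PAGE and transferred to nitrocellulose. Blots probed overnight with anti-CB2, detected by HRP anti-rabbit and ECL, normalized to actin.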

DU-145 [4] = experiment: Down-regulation of CB2 receptor protein level in human DU145 cells at 0.3 uM after 24 hrs by immunoblot analysis; format: functional, cell-based; summary of the method: as §3
[5] = Antiproliferative activity against myelin basic protein-activated human lymphocytes at 0.3 uM; format: cell-based; settings: lymphocyte
DU-145 [6] = experiment: Antiproliferative activity against human DU145 cells at 0.3 uM after 24 hrs by SRB assay; format: functional, cell-based
Summary of the method: (§4)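 DU-145 cells seeded at 10,000 per well, exposed 24 h to CB2 ligands, with or without SR144528 (3 µM). Line 2 covers 0.1 to 1 µM; lines 3 and 4 use 0.3 µM. Proliferation read as O.D. by sulforhodamine B. Three independent experiments; two-tailed t-test against vehicle and against ligand plus SR144528.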

HEK293 = experiment: Selectivity index, ratio of Ki for recombinant human CB1 receptor expressed in human HEK293 cell membrane to recombinant human CB2 receptor expressed in human HEK293 cell membrane; format: cell-based
Summary of the method: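 Selectivity index is Ki(CB1)/Ki(CB2). Both Ki values come from [3H]CP55,940 displacement over 90 min at 30 °C, using membranes of HEK-293 cells expressing human recombinant CB1R or CB2R, with Cheng–Prusoff conversion.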

DU-145 [7] = experiment: Down-regulation of CB2 receptor protein level in human DU145 cells at 0.3 uM after 24 hrs by immunoblot analysis in presence of CB1 receptor antagonist SR141716; format: functional, cell-based
DU-145 [8] = experiment: Antiproliferative activity against human DU145 cells at 0.1 to 1 uM after 24 hrs by SRB assay; format: functional, cell-based; summary of the method: as §4
DU-145 [9] = experiment: Antiproliferative activity against human DU145 cells at 0.3 uM after 24 hrs by SRB assay in presence of CB2 receptor antagonist SR144528; format: functional, cell-based; summary of the method: as §4
[10] = Solubility of the compound in DMSO/water solution; format: physicochemical
AGS = experiment: Antiproliferative activity against human AGS cells at 1 uM after 4 days by XTT assay; format: functional; settings: 96 h; summary of the method: as §2
T98G = experiment: Antiproliferative activity against human T98G cells at 1 uM after 4 days by XTT assay; format: functional; settings: 96 h; summary of the method: as §2

Cannabinoid receptor 2, sequence (P34972 whole entry): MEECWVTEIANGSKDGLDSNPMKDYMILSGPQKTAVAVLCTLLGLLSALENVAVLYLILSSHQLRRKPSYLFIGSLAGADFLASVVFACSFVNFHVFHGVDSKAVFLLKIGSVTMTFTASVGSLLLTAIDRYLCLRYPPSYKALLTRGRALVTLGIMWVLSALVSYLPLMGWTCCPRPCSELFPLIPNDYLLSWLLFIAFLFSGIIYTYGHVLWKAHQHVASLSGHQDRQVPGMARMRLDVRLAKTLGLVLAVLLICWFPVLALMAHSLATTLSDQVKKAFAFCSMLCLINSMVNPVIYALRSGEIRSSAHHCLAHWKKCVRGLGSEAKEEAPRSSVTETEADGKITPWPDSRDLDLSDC
Cannabinoid receptor 1, sequence (P21554 whole entry): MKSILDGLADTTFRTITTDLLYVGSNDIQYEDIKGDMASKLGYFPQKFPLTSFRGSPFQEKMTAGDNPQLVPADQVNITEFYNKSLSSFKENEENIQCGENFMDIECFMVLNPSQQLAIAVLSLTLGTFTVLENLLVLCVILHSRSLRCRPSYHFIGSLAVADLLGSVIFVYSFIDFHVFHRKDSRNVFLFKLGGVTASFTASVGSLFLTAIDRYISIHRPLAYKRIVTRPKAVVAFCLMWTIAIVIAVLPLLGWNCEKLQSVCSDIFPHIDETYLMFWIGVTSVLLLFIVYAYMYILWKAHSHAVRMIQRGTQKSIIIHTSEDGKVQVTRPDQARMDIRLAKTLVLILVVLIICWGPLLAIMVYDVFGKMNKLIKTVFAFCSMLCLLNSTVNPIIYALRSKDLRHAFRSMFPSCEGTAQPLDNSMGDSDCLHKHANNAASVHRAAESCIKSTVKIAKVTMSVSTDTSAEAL

Compound | Ki (Cannabinoid receptor 2) [nM] | Ki (Cannabinoid receptor 1) [nM] | Ratio Ki (HEK293) | other results
O=C(NC1CCCCCC1)c1cccn(Cc2ccc(F)cc2)c1=O | 7.8 | 43 | 5.5 | inhibition at 1 µM (DU-145 [1]): 15%; inhibition at 1 µM (MCF7): 12%; Activity [2]: Non-toxic; Activity (DU-145 [3]): inactive; Activity (DU-145 [4]): Active; Activity [5]: Non-toxic; Activity (DU-145 [6]): Active; Activity (DU-145 [7]): Active; inhibition (DU-145 [8]): Active; Activity (DU-145 [9]): inactive
O=C(NC1CCCCCC1)c1cccn(CCN2CCOCC2)c1=O | 790 | 950 | 1.2 | 
O=C(NC1CCCCCC1)c1c(O)c2cccnc2n(Cc2ccc(F)cc2)c1=O |  |  |  | solubility [10]: Insoluble
Cc1ccc(Cn2nc(C(=O)N[C@@H]3C(C)(C)[C@@H]4CC[C@@]3(C)C4)cc2-c2ccc(Cl)c(C)c2)cc1 |  |  |  | Activity (DU-145 [4]): Active; Activity [5]: Non-toxic; Activity (DU-145 [9]): inactive
O=C(NC1CCCCC1)c1cccn(CCN2CCOCC2)c1=O | 7900 | > 10000 |  | 
O=C(NC1CCCCC1)c1cccnc1OCc1ccc(F)cc1 | 250 | 1810 | 7.3 | 
O=C(NC1CCCCCC1)c1c(O)c2cccnc2n(CCN2CCOCC2)c1=O | 1.8 | 234 | 130 | inhibition at 1 µM (AGS): 62%; inhibition at 1 µM (DU-145 [1]): 33%; inhibition at 1 µM (T98G): 15%; inhibition at 1 µM (MCF7): 26%; inhibition at 96 h, 1 µM ([2]; WS1 cells): 21%; Activity (DU-145 [3]): inactive; Activity (DU-145 [4]): Active; Activity [5]: Non-toxic; Activity (DU-145 [6]): Active; Activity (DU-145 [7]): Active; inhibition (DU-145 [8]): Active; Activity (DU-145 [9]): inactive
O=C(NC1CCCCC1)c1cccnc1OCc1ccccc1 | 916 | > 10000 |  | 
O=C(NC1CCCCC1)c1cccn(Cc2ccccc2)c1=O | 200 | 800 | 4 | 
O=C(NC1CCCCCC1)c1cc2ccccc2n(Cc2ccc(F)cc2)c1=O | 0.25 | 11.6 | 48 | 
O=C(NC1CCCCC1)c1cc2ccccc2n(Cc2ccc(F)cc2)c1=O | 2.9 | 16.5 | 5.7 | 
O=C(NC1CCCCCC1)c1cc2ccccc2n(CCN2CCOCC2)c1=O | 2 | 206 | 103 | inhibition at 1 µM (DU-145 [1]): 11%; Activity [2]: Non-toxic; Activity (DU-145 [3]): inactive; Activity (DU-145 [4]): Active; Activity [5]: Non-toxic; Activity (DU-145 [6]): Active; Activity (DU-145 [7]): Active; inhibition (DU-145 [8]): Active; Activity (DU-145 [9]): inactive
O=C(NC1CCCCC1)c1cc2ccccc2nc1OCc1ccc(F)cc1 | 130 | 1200 | 9.2 | 
O=C(NC1CCCCC1)c1c(O)c2cccnc2n(CCN2CCOCC2)c1=O | 2.4 | 64.6 | 26.6 | 
O=C(NC1CCCCC1)c1c(O)c2cccnc2n(Cc2ccc(F)cc2)c1=O |  |  |  | solubility [10]: Insoluble
O=C(NC1CCCCCC1)c1cccnc1OCc1ccc(F)cc1 | 25 | 100 | 4 | 
O=C(NC1CCCCC1)c1cccn(Cc2ccc(F)cc2)c1=O | 20 | 70 | 3.5 | 
O=C(NC1CCCCC1)c1cc2ccccc2n(Cc2ccccc2)c1=O | 16 | 67 | 4.2 | 
O=C(NC1CCCCC1)c1c(O)c2cccnc2n(Cc2ccccc2)c1=O | 79 | 560 | 7.1 | 
CCCC(C)(C)c1ccc2c(c1)OC(C)(C)[C@@H]1CC=C(C)C[C@@H]21 | 1.82 | 117 |  | 
O=C(NC1CCCCC1)c1cc2ccccc2n(CCN2CCOCC2)c1=O | 9 | 300 | 33 | 

Reference: ChEMBL document CHEMBL2021892, “Rational design, synthesis and anti-proliferative properties of new CB2 selective cannabinoid receptor ligands: an investigation of the 1,8-naphthyridin-2(1H)-one scaffold” (Eur J Med Chem, 2012)
